Results taken from ChEMBL document CHEMBL1131331, “Structure-activity studies on anticonvulsant sugar sulfamates related to topiramate. Enhanced potency with cyclic sulfate derivatives” (J Med Chem, 1998).

What was measured:
[1] = (§1) Partition coefficient (logP); type: physicochemical; details: octanol/water
Summary of the method: (§2)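 Apparent octanol–water partition coefficient D, measured in unbuffered water (pH 7.2–7.6) using an HPLC refractive-index assay. True P is calculated as […], and P7.4 as P/[1 + 10^(7.4 − pKa)], using pKa values from potentiometric titration.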

[2] = as §1; type: physicochemical; details: octanol/water; summary of the method: as §2; remark: listed apart in the source
[3] = as §1; type: physicochemical; details: octanol/water; summary of the method: as §2; remark: listed apart in the source
[4] = Pharmacokinetic parameter :log P7.4 log P value at pH 7.4; type: physicochemical; details: buffer, read-out: Log D7.4; summary of the method: as §2
[5] = Pharmacokinetic parameter :The dissociation constant values at 25 degrees C, obtained by potentiometric titration.; type: ADME
[6] = pH 7.4 value at 7.35 pH; type: ADME; summary of the method: as §2
[7] = Inhibition concentration by inhibition of carbonic anhydrase from blood in Rat. 95% confidence limits are given in parentheses.
[8] = Inhibition concentration by inhibition of carbonic anhydrase from brain in Rat. 95% confidence limits are given in parentheses.
[9] = Inhibition concentration by inhibition of carbonic anhydrase from myelin in Rat. 95% confidence limits are given in parentheses.
[10] = Inhibition concentration by inhibition of carbonic anhydrase from synaptosomes in Rat. 95% confidence limits are given in parentheses.; type: subcellular, Brain
[11] = Inhibition concentration of the compounds were determined by inhibition of carbonic anhydrase from kidney in Rat. 95% confidence limits are given in parentheses.
Mus musculus [12] = species: Mus musculus; experiment: Compound was tested for the effective dose (ED50) for each time point in Mice. 95% confidence limits are given in parentheses 1 Hour; type: functional; details: Mus musculus, 1 h; read-out: ED50
Mus musculus [13] = species: Mus musculus; experiment: Compound was tested for the effective dose (ED50) for each time point in Mice. 95% confidence limits are given in parentheses 16 Hour; type: functional
Summary of the method: (§3)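 Mouse MES time-course study. Compounds are given orally, and hind-limb tonic-extensor block after corneal-electrode shock is scored at each time point. For each time point, the ED50 (mg/kg) is reported with 95% confidence limits.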

Mus musculus [14] = species: Mus musculus; experiment: Compound was tested for the effective dose (ED50) for each time point in Mice. 95% confidence limits are given in parentheses 2 Hour; type: functional; details: Mus musculus, 2 h; read-out: ED50
Mus musculus [15] = species: Mus musculus; experiment: Compound was tested for the effective dose (ED50) for each time point in Mice. 95% confidence limits are given in parentheses 24 Hour; type: functional; summary of the method: as §3
Rattus norvegicus [16] = species: Rattus norvegicus; experiment: Compound was tested for the effective dose (ED50) for each time point in Rats. 95% confidence limits are given in parentheses 48 Hour; type: functional
Summary of the method: (§4)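 Rat MES time-course study. Compounds are given orally, and block of the hind-limb tonic-extensor seizure induced by corneal electroshock is assessed at each time point. For each time point, the ED50 (mg/kg) is reported with 95% confidence limits.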

Rattus norvegicus [17] = species: Rattus norvegicus; experiment: Compound was tested for the effective dose (ED50) for each time point in Rats. 95% confidence limits are given in parentheses 8 Hour; type: functional; summary of the method: as §4
Rattus norvegicus [18] = species: Rattus norvegicus; experiment: Compound was tested for the effective dose (ED50) for each time point in Rats. 95% confidence limits are given in parentheses 1 Hour; type: functional; summary of the method: as §4
Rattus norvegicus [19] = species: Rattus norvegicus; experiment: Compound was tested for the effective dose (ED50) for each time point in Rats. 95% confidence limits are given in parentheses 12 Hour; type: functional; summary of the method: as §4
Rattus norvegicus [20] = species: Rattus norvegicus; experiment: Compound was tested for the effective dose (ED50) for each time point in Rats. 95% confidence limits are given in parentheses 2 Hour; type: functional; summary of the method: as §4
Rattus norvegicus [21] = species: Rattus norvegicus; experiment: Compound was tested for the effective dose (ED50) for each time point in Rats. 95% confidence limits are given in parentheses 24 Hour; type: functional; summary of the method: as §4
Rattus norvegicus [22] = species: Rattus norvegicus; experiment: Compound was tested for the effective dose (ED50) for each time point in Rats. 95% confidence limits are given in parentheses 4 Hour; type: functional; summary of the method: as §4
Mus musculus [23] = experiment: Activity against maximal electroshock seizures in mice, 4 hr following oral administration of 35 mg/kg of compound; type: functional
Summary of the method: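 Mouse maximal electroshock seizure test. An electric shock is applied through corneal electrodes, and block of the hind-limb tonic-extensor seizure is scored. Compounds are given orally, usually to 10 mice per group, and tested 4 h after dosing. The result is reported as percent of dosed animals protected at the stated dose.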

Rattus norvegicus [24] = species: Rattus norvegicus; experiment: Compound was tested for the effective dose (ED50) for each time point in Rats. 95% confidence limits are given in parentheses 16 Hour; type: functional; summary of the method: as §4
Mus musculus [25] = species: Mus musculus; experiment: Compound was tested for the effective dose (ED50) for each time point in Mice. 95% confidence limits are given in parentheses 12 hr; type: functional; summary of the method: as §3

logP [1]: 2.44
logP [2]: -1.01
logP [3]: 0.42
logD [4]: 0.38
pKa [5]: 8.51
P7.4 [6]: 2.42
IC50 [7]: 84 nM
IC50 [8]: 21 nM
IC50 [9]: 52 nM
IC50 [10]: 21 nM
IC50 [11]: 130 nM
SMILES: CC1(C)O[C@H]2[C@@H]3OS(=O)(=O)O[C@@H]3CO[C@@]2(COS(N)(=O)=O)O1
ED50 (Mus musculus [12]): 8.6 mg/kg
ED50 (Mus musculus [13]): 50 mg/kg
ED50 (Mus musculus [14]): 6.6 mg/kg
ED50 (Mus musculus [15]): 72 mg/kg
ED50 (Rattus norvegicus [16]): 18 mg/kg
ED50 (Rattus norvegicus [17]): 1 mg/kg
ED50 (Rattus norvegicus [18]): 3.8 mg/kg
ED50 (Rattus norvegicus [19]): 1.3 mg/kg
ED50 (Rattus norvegicus [20]): 5.1 mg/kg
ED50 (Rattus norvegicus [21]): 2.6 mg/kg
ED50 (Rattus norvegicus [22]): 1.7 mg/kg
Block (Mus musculus [23]): 100%
ED50 (Rattus norvegicus [24]): 2.5 mg/kg
ED50 (Mus musculus [25]): 23 mg/kg
